≈ marks a conversion by molar mass, not a printed value.
Key:
[1] = test system: MRC5; test: Cytotoxic concentration against human lung fibroblast MRC-5 cells; type: functional
Procedure, shortened: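 Human lung fibroblasts grown in MEM + 5% heat-inactivated FCS, about 5000 cells/well, exposed to compound in triplicate. Viability read after 7 days with Alamar Blue fluorescent dye and expressed as percent reduction versus untreated wells. CC50 estimated from log-concentration plot; value is mean of three replicates.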

[2] = test system: Leishmania infantum; test: (§1) Inhibitory concentration against intracellular amastigotes of Leishmania infantum; type: functional
Procedure, shortened: (§2)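 Mouse peritoneal macrophages elicited by intraperitoneal 2% potato starch and harvested ~24 h later in RPMI-1640. Each well held 3 × 10^4 macrophages plus 3 × 10^5 parasites with compound, final 0.5–32 µg/mL, in triplicate. After 5 days at 37 °C, Giemsa-stained intracellular amastigotes counted microscopically, expressed as percent reduction vs untreated; mean of three replicates.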

[3] = test system: Leishmania infantum; test: as §1; type: functional, organism-based; procedure, shortened: as §2
[4] = test system: Leishmania infantum; test: Lowest dose (single subcutaneous administration) causing >90% reduction of liveramastigotes of Leishmania infantum in mouse; type: functional
Procedure, shortened: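 Male BALB/c mice given 10^7 L. infantum amastigotes (from spleen of infected donor hamster) intravenously via lateral tail vein on day 0, three per group. Single subcutaneous dose in isotonic saline (filter-sterilized, diluted from 2 mg/mL stock) given day 0. At 7 days post-treatment, Giemsa-stained liver impression smears scored for amastigotes per liver cell.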

[5] = Leishmania infantum, read-out: IC50

IC90 [2] [µg/mL] | IC50 [3, 5] [µg/mL] | IC50 [3] [µg/mL] | Molecule | CC50 [1] [µg/mL] | Dose [4] [mg/kg] | DOSE [4] [mg/kg]
0.373 (≈ 0.404 µM) | 0.285 (≈ 0.308 µM) |  | C[C@@H]1[C@H](O)[C@@H](C)/C=C/C=C/C=C/C=C/C=C/C=C/C=C/[C@H](O[C@@H]2O[C@H](C)[C@@H](O)[C@H](N)[C@@H]2O)C[C@@H]2O[C@](O)(C[C@@H](O)C[C@@H](O)[C@H](O)CC[C@@H](O)C[C@@H](O)CC(=O)O[C@H]1C)C[C@H](O)[C@H]2C(=O)O [AMPHOTERICIN B] | > 32 | >10 | 
> 32 |  |  | STIBOGLUCONATE [listing 1 of 2 here] | > 32 |  | > 40
> 32 | > 32 |  | CC=C(C)C(=O)O[C@H]1[C@H](OC(=O)/C=C/c2ccccc2)[C@@]2(C=O)C(CC1(C)C)C1=CCC3[C@@]4(C)CC[C@H](O)C(C)(C)C4CC[C@@]3(C)[C@]1(C)C[C@H]2O (stereo partly specified) | > 32 |  | 
0.03 (≈ 0.0198 µM) | 0.018 (≈ 0.0119 µM) |  | C/C=C(/C)C(=O)O[C@H]1[C@H](OC(=O)CCc2ccccc2)[C@@]23C(CC1(C)C)[C@]1(CCC4[C@@]5(C)CC[C@H](O[C@@H]6OC(C(=O)O)[C@@H](O)C(O[C@@H]7OC(CO)[C@H](O)C(O)[C@@H]7OC7O[C@@H](C)C(O)[C@H](O)C7OC7O[C@@H](C)[C@H](O)C(O)[C@@H]7O)[C@@H]6O[C@@H]6OC(CO)[C@@H](O)C(O)[C@@H]6O)C(C)(C)C5CC[C@@]4(C)[C@]1(C)C[C@H]2O)O[C@@H]3O (stereo partly specified) | 0.6 (≈ 0.396 µM) |  | 
0.094 (≈ 0.0622 µM) | 0.023 (≈ 0.0152 µM) |  | C/C=C(/C)C(=O)O[C@H]1[C@H](OC(=O)/C=C\c2ccccc2)[C@@]23C(CC1(C)C)[C@]1(CCC4[C@@]5(C)CC[C@H](O[C@@H]6OC(C(=O)O)[C@@H](O)C(O[C@@H]7OC(CO)[C@H](O)C(O)[C@@H]7OC7O[C@@H](C)C(O)[C@H](O)C7OC7O[C@@H](C)[C@H](O)C(O)[C@@H]7O)[C@@H]6O[C@@H]6OC(CO)[C@@H](O)C(O)[C@@H]6O)C(C)(C)C5CC[C@@]4(C)[C@]1(C)C[C@H]2O)O[C@@H]3O (stereo partly specified) | 0.5 (≈ 0.331 µM) | >0.8 | 
0.031 (≈ 0.0202 µM) | 0.018 (≈ 0.0117 µM) |  | C[C@@H]1OC(O[C@H]2C(O)[C@@H](O)C(CO)O[C@H]2OC2[C@H](O)C(C(=O)O)O[C@@H](O[C@H]3CC[C@@]4(C)C(CC[C@]5(C)C4CC[C@]46O[C@H](O)[C@]7(C4CC(C)(C)[C@@H](OC(=O)c4ccccc4)[C@@H]7OC(=O)/C=C\c4ccccc4)[C@H](O)C[C@]65C)C3(C)C)[C@H]2O[C@@H]2OC(CO)[C@@H](O)C(O)[C@@H]2O)C(OC2O[C@@H](C)[C@H](O)C(O)[C@@H]2O)[C@@H](O)C1O (stereo partly specified) | 0.5 (≈ 0.326 µM) | 0.8 | 
> 32 | 22 (≈ 31.4 µM) |  | C/C=C(/C)C(=O)O[C@H]1[C@H](OC(=O)/C=C\c2ccccc2)[C@@]2(C=O)C(CC1(C)C)C1=CCC3[C@@]4(C)CC[C@H](O)C(C)(C)C4CC[C@@]3(C)[C@]1(C)C[C@H]2O (stereo partly specified) | > 32 |  | 
> 32 | > 32 |  | C/C=C(/C)C(=O)O[C@H]1[C@H](OC(=O)/C=C/c2ccccc2)[C@@]2(C=O)C(CC1(C)C)C1=CCC3[C@@]4(C)CC[C@H](O)C(C)(C)C4CC[C@@]3(C)[C@]1(C)C[C@H]2OC(C)=O (stereo partly specified) | > 32 |  | 
 |  | 5.6 | STIBOGLUCONATE [listing 2 of 2 here] |  |  | 
> 32 | > 32 |  | C[C@@H]1OC(O[C@H]2C(O)[C@@H](O)C(CO)O[C@H]2OC2[C@H](O)C(C(=O)O)O[C@@H](O[C@H]3CC[C@@]4(C)C(CC[C@]5(C)C4CC[C@]46O[C@H](O)[C@]7(C4CC(C)(C)[C@@H](O)[C@@H]7O)[C@H](O)C[C@]65C)C3(C)C)[C@H]2O[C@@H]2OC(CO)[C@@H](O)C(O)[C@@H]2O)C(OC2O[C@@H](C)[C@H](O)C(O)[C@@H]2O)[C@@H](O)C1O (stereo partly specified) | > 32 | >40 | 
> 16 | 8 (≈ 11.1 µM) |  | CC1(C)CC2C3=CCC4[C@@]5(C)CC[C@H](O)C(C)(C)C5CC[C@@]4(C)[C@]3(C)C[C@@H](O)[C@@]2(C=O)[C@@H](OC(=O)/C=C/c2ccccc2)[C@@H]1OC(=O)c1ccccc1 (stereo partly specified) | 32 (≈ 44.3 µM) | >40 | 
0.012 (≈ 0.00782 µM) | 0.007 (≈ 0.00456 µM) |  | C[C@@H]1OC(O[C@H]2C(O)[C@@H](O)C(CO)O[C@H]2OC2[C@H](O)C(C(=O)O)O[C@@H](O[C@H]3CC[C@@]4(C)C(CC[C@]5(C)C4CC[C@]46O[C@H](O)[C@]7(C4CC(C)(C)[C@@H](OC(=O)c4ccccc4)[C@@H]7OC(=O)/C=C/c4ccccc4)[C@H](O)C[C@]65C)C3(C)C)[C@H]2O[C@@H]2OC(CO)[C@@H](O)C(O)[C@@H]2O)C(OC2O[C@@H](C)[C@H](O)C(O)[C@@H]2O)[C@@H](O)C1O (stereo partly specified) | 0.5 (≈ 0.326 µM) | 0.2 | 
0.021 (≈ 0.0139 µM) | 0.014 (≈ 0.00926 µM) |  | C/C=C(/C)C(=O)O[C@H]1[C@H](OC(=O)/C=C/c2ccccc2)[C@@]23C(CC1(C)C)[C@]1(CCC4[C@@]5(C)CC[C@H](O[C@@H]6OC(C(=O)O)[C@@H](O)C(O[C@@H]7OC(CO)[C@H](O)C(O)[C@@H]7OC7O[C@@H](C)C(O)[C@H](O)C7OC7O[C@@H](C)[C@H](O)C(O)[C@@H]7O)[C@@H]6O[C@@H]6OC(CO)[C@@H](O)C(O)[C@@H]6O)C(C)(C)C5CC[C@@]4(C)[C@]1(C)C[C@H]2O)O[C@@H]3O (stereo partly specified) | 0.1 (≈ 0.0662 µM) | 0.4 | 
> 32 | > 32 |  | CC(=O)O[C@@H]1C[C@]2(C)C(=CCC3[C@@]4(C)CC[C@H](O)C(C)(C)C4CC[C@]32C)C2CC(C)(C)[C@@H](OC(=O)c3ccccc3)[C@H](OC(=O)/C=C/c3ccccc3)[C@@]21C=O (stereo partly specified) | > 32 |  | 
> 32 | > 32 |  | CC1(C)CC2C3=CCC4[C@@]5(C)CC[C@H](O)C(C)(C)C5CC[C@@]4(C)[C@]3(C)C[C@@H](O)[C@@]2(C=O)[C@@H](OC(=O)/C=C\c2ccccc2)[C@@H]1OC(=O)c1ccccc1 (stereo partly specified) | > 32 |  | 
0.015 (≈ 0.00977 µM) | 0.009 (≈ 0.00586 µM) |  | C[C@@H]1OC(O[C@H]2C(O)[C@@H](O)C(CO)O[C@H]2OC2[C@H](O)C(C(=O)O)O[C@@H](O[C@H]3CC[C@@]4(C)C(CC[C@]5(C)C4CC[C@]46O[C@H](O)[C@]7(C4CC(C)(C)[C@@H](OC(=O)c4ccccc4)[C@@H]7OC(=O)CCc4ccccc4)[C@H](O)C[C@]65C)C3(C)C)[C@H]2O[C@@H]2OC(CO)[C@@H](O)C(O)[C@@H]2O)C(OC2O[C@@H](C)[C@H](O)C(O)[C@@H]2O)[C@@H](O)C1O (stereo partly specified) | 0.3 (≈ 0.195 µM) |  | 
0.125 (≈ 0.0793 µM) | 0.046 (≈ 0.0292 µM) |  | CC(=O)O[C@@H]1C[C@]2(C)[C@@]3(CCC4[C@@]5(C)CC[C@H](O[C@@H]6OC(C(=O)O)[C@@H](O)C(O[C@@H]7OC(CO)[C@H](O)C(O)[C@@H]7OC7O[C@@H](C)C(O)[C@H](O)C7OC7O[C@@H](C)[C@H](O)C(O)[C@@H]7O)[C@@H]6O[C@@H]6OC(CO)[C@@H](O)C(O)[C@@H]6O)C(C)(C)C5CC[C@]42C)O[C@H](O)[C@]12C3CC(C)(C)[C@@H](OC(=O)c1ccccc1)[C@@H]2OC(=O)/C=C/c1ccccc1 (stereo partly specified) | 8 (≈ 5.08 µM) | >0.8 | 
0.125 (≈ 0.0805 µM) | 0.041 (≈ 0.0264 µM) |  | C/C=C(/C)C(=O)O[C@H]1[C@H](OC(=O)/C=C/c2ccccc2)[C@@]23C(CC1(C)C)[C@]1(CCC4[C@@]5(C)CC[C@H](O[C@@H]6OC(C(=O)O)[C@@H](O)C(O[C@@H]7OC(CO)[C@H](O)C(O)[C@@H]7OC7O[C@@H](C)C(O)[C@H](O)C7OC7O[C@@H](C)[C@H](O)C(O)[C@@H]7O)[C@@H]6O[C@@H]6OC(CO)[C@@H](O)C(O)[C@@H]6O)C(C)(C)C5CC[C@@]4(C)[C@]1(C)C[C@H]2OC(C)=O)O[C@@H]3O (stereo partly specified) | 8 (≈ 5.15 µM) | >0.8 | 

Source: ChEMBL document CHEMBL1139494, “In vitro and in vivo anti-leishmanial activity of triterpenoid saponins isolated from Maesa balansae and some chemical derivatives” (J Med Chem, 2005)
